The structures appear in SMILES notation. Activity calls are given as the source filed them. The rule behind the calls is not given here.

Assay [1] concerns PC-3. In words: Cytotoxicity against human PC3 cells assessed as reduction in cell viability at 5 uM after 24 to 48 hrs by resazurin-based prestoblue assay. It counts as functional. In outline:
(§1)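 PC3 human prostate cancer cells (express LPA1 receptor) seeded at 5,000/well, cultured 24 and 48 h, then treated with LPE analogues at 5, 10, 25 or 50 μM for 24 or 48 h. Viability read with resazurin-based PrestoBlue reagent and expressed as % of untreated control (100%). Means ± SD of at least three independent experiments; P < 0.05 versus control.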
(In general: The colour change of resazurin is a common sign of viable cells or microbes.)

A short description of assay [2]: (§2) Cytotoxicity against human PC3 cells assessed as reduction in cell viability at 25 uM after 48 hrs by resazurin-based prestoblue assay. Format: functional, PC-3. Put shortly: as §1
Assay [3] is described as follows: (§3) Cytotoxicity against human PC3 cells assessed as reduction in cell viability at 50 uM after 48 hrs by resazurin-based prestoblue assay. It counts as functional, PC-3. Put shortly:
as §1

Assay [4] relates to PC-3. In words: Cytotoxicity against human PC3 cells assessed as reduction in cell viability at 10 uM after 24 to 48 hrs by resazurin-based prestoblue assay. Format: functional. In outline:
as §1

Assay [5] has as its system PC-3. In words: (§4) Cytotoxicity against human PC3 cells assessed as reduction in cell viability at 10 uM after 48 hrs by resazurin-based prestoblue assay. Format: functional. In outline: as §1
Assay [6] concerns PC-3. The assay is described as §2. Format: functional. In outline:
as §1

Assay [7] deals with PC-3. The description is as §3. It counts as functional. In outline: as §1
Assay [8] relates to PC-3. In words: Cytotoxicity against human PC3 cells assessed as reduction in cell viability at 50 uM after 24 to 48 hrs by resazurin-based prestoblue assay. It counts as functional. In outline:
as §1

A short description of assay [9]: as §4. It counts as functional, PC-3. In outline: as §1
Assay [10] in a line: Cytotoxicity against human PC3 cells assessed as reduction in cell viability at 10 uM after 24 hrs by resazurin-based prestoblue assay. It counts as functional, PC-3. In outline:
as §1

With `CCCCCCCCCCCCCCCC(=O)OCC(COP(=O)(S)OCCN)OC` (configuration not stated), the outcome in the assay with PC-3 [1] and in the assay on PC-3 [4] was inactive. In addition, the Activity in assay [2] is given as 79.1%; in assay [3] it was 70%.
In the case of `CCCCCCCCCCCCCC(=O)OCC(COP(=O)(S)OCCN)OC` (mixture of isomers), the outcome with PC-3 [1] and with PC-3 [4] was inactive. For the same compound, the Activity in assay [2] is on record as 59.8%; in assay [3], 43.8%.
For the compound `CCCCCCCC/C=C\CCCCCCCC(=O)OCC(COP(=O)(O)OCCN)OC` (mixture of isomers), the outcome in the assay with PC-3 [1] and with PC-3 [4] was inactive. The result with PC-3 [5], in the assay with PC-3 [6] and in the assay with PC-3 [7] was Active.
In the case of `CCCCCCCC/C=C\CCCCCCCC(=O)OCC(COP(=O)(S)OCCN)OC` (mixture of isomers), the outcome with PC-3 [1], in the assay on PC-3 [8] and with PC-3 [4] was inactive.
For `CCCCCCCCCCCCCCCCCC(=O)OCC(COP(=O)(S)OCCN)OC` (mixture of isomers), the result in the assay with PC-3 [1], in the assay with PC-3 [8] and in the assay on PC-3 [4] was inactive.
Regarding `CCCCCCCCCCCCCCCC(=O)OCC(COP(=O)(O)OCCN)OC` (racemic), the outcome in the assay on PC-3 [1] was inactive. Moreover, the Activity in assay [9] was determined as 78.8%; in assay [2], 49.5%; in assay [3], 24.9%.
For the compound `CCCCCCCCCCCCCC(=O)OCC(COP(=O)(O)OCCN)OC` (racemic), the Activity in assay [10] came out at 68.2%; in assay [9], 59.8%; in assay [2], 22.7%; in [3], 6.3%.
`CCCCCCCCCCCCCCCCCC(=O)OCC(COP(=O)(O)OCCN)OC` (racemic): the result in the assay with PC-3 [1] and with PC-3 [4] was inactive. Besides, the outcome in the assay with PC-3 [5], with PC-3 [6] and in the assay on PC-3 [7] was Active.

For the origin of these results see ChEMBL document CHEMBL3822448, “The chemical synthesis and preliminary biological studies of phosphodiester and phosphorothioate analogues of 2-methoxy-lysophosphatidylethanolamine” (2016).
